# Shown are actives, neighbours in structure and some others; about 3% of the full set was active somewhere.
# SENP7 block: blocks the human protease SENP7; recombinant SENP7, Z-RLRGG-aminoluciferin luminescence, 40 min; inhibition, % at 5 µM; actives 1.5% (n = 330,000); AID 434973;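 active means inhibition above about 50% at the single test dose, limit read from the data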
# UBC13 inh: blocks human UBC13 polyubiquitin chain formation | inhibition, % at 20 µM | actives 0.47% (n = 330,000) | TR-FRET; in the data active means inhibition above about 45%, passing the limit was not always enough
# SENP6 block: SENP6 protease inhibition; Q9GZR1; Recombinant SENP6 catalytic domain, aminoluciferin luminescence; inhibition, % at 10 µM; actives 1.8% (n = 330,000); AID 2599;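 active means inhibition above about 50% at the single tested dose, limit read from the data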
# Target sequence (Q9GZR1 628-1112 limits assumed): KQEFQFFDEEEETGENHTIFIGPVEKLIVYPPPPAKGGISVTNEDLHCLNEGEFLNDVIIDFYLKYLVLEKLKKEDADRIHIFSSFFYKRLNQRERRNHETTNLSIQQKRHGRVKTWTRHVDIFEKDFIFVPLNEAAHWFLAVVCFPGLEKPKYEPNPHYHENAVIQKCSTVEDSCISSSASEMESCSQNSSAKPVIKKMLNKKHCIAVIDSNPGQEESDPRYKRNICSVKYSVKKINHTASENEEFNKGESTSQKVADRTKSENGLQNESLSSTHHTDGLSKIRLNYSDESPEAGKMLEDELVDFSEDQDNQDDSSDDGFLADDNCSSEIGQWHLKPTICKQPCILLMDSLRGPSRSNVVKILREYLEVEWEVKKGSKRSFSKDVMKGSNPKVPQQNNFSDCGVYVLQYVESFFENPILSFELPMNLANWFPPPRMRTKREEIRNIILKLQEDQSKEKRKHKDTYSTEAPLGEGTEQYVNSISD
# SENP8 block-1: inhibitors of human SENP8 protease; purified SENP8, Z-RLRGG-aminoluciferin cleavage, luminescence; inhibition, % at 10 µM; actives 1.2% (n = 330,000); AID 2540; in the data active means inhibition above about 50%
# SENP8 block-2: inhibitors of human SENP8 protease | Q96LD8 | inhibition, % at 20 µM | recombinant SENP8, Nedd8 substrate fluorescence | actives 0.64% (n = 360,000); in the data active means inhibition mostly above about 40%, no sharp cut-off; inactive means mostly below about 27%
# Apaf1 inhib: blocks human Apaf-1 apoptosome activity; O14727; reconstituted apoptosome caspase-3 activity, DEVD-Rh110 fluorescence; inhibition, % at 20 µM; actives 0.71% (n = 330,000); active means inhibition of at least 40% at 20 µM
#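 Assay system: Apoptosome proteins | Medium: pH 7.5 Hepes buffer with CHAPS, BSA, DTT | Also added: Cytochrome c and DEVD-Rh110 substrate | Times: 30 min plus 50 min, RT | Detection: Rhodamine 110 fluorescence at Ex 480/Em 540 nm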
# Apaf-1 inh conf: Apaf-1 inhibition, single-dose confirmed; shares compounds with Apaf1 inhib; reconstituted apoptosome, caspase-3 DEVD-Rh110 fluorescence; inhibition, % at 20 µM; actives 25% (n = 1,800);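 active means mean inhibition of at least 40% at 20 µM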
# Rh110 quench: counter-screen for Apaf-1 inhibitors: fluorescence interference | shares compounds with Apaf1 inhib | Rh110 fluorescence interference, quenched caspase reaction | activation (fluorescence interference), % at 20 µM | 1,800 tested, under 10 active | AID 504615;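 active means signal rise of 40% or more at 20 µM, treated as a fluorescence artifact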
# Apaf1 inh interf: shows fluorescence interference in the Apaf-1 inhibitor assay format. IC50, µM. shares compounds with Apaf1 inhib. 460 tested, under 10 active. fluorescence interference counterscreen, Apaf-1 assay format; call rule not given here
# Numbers stand for hits; i = inactive; nt = no result given.
SMILES,SENP7 block,UBC13 inh,SENP6 block,SENP8 block-1,SENP8 block-2,Apaf1 inhib,Apaf-1 inh conf,Rh110 quench,others
CC1=C(C(=O)N(C(C)C)C(C)C)CC(CC(=O)NCCCCc2ccccc2)C(=O)N1Cc1ccc(C(C)(C)C)cc1 (centres undefined),nt,nt,nt,nt,i,nt,nt,nt,
CCCCCCCCCCCCN1[C@@H](CC(=O)O)c2cc(C(F)(F)F)ccc2S1(=O)=O,i,i,i,i,i,41,i,i,
CCCCc1ccc(Nc2nc(CCC)cc(=O)[nH]2)cc1,i,i,i,i,i,40.0,i,i,
CCC(=Nc1ccc(N)cc1)C1=C(O)C(C(=O)OC)C(C)(C)CC1=O (centres undefined),i,i,i,i,70.4,61.5,i,i,
O=C(Nc1ccc(Cl)cc1)c1csc([C@@H]2C[C@H](O)[C@@H](CO)O2)n1,nt,nt,nt,nt,i,nt,nt,nt,
O=C(NCc1cccnc1)c1ccc(-c2ccccc2[N+](=O)[O-])o1,i,i,i,i,i,i,nt,nt,
Cc1ccn2c(NC3CCCCC3)c(-c3cccc(SC4CCCCC4)c3)nc2c1,i,i,i,i,i,40,i,i,
C=CCC[C@@H](Cc1ccc(F)cc1)C(=O)OC[C@H]1CCCN1C(=O)[C@@H](CC=C)CC(=O)N[C@H](CO)Cc1ccccc1,i,i,i,i,i,40.1,i,i,
CC(=O)Nc1ccc(S(=O)(=O)NC2=C(N3CCN(C)CC3)C(=O)c3ccccc3C2=O)cc1,i,i,i,i,i,60.3,46.2,i,Apaf1 inh interf=i
CC1=C(Nc2ccc(C(=O)O)cc2)C(=O)c2ccccc2C1=O,i,i,i,i,i,i,nt,nt,
CCN(CC)C(=O)[C@H]1CC(CC(=O)NC/C=C(\C)CCC=C(C)C)C(=O)N2CCc3c([nH]c4ccc(OC)cc34)[C@]12C (some centres undefined),i,nt,nt,nt,i,42,i,i,
CCOC(=O)Nc1ccc2c(c1)OCO2,i,i,i,i,i,i,nt,nt,
O=C(C[C@H]1C[C@H](C(=O)N2CCCCC2)[C@@]2(CCc3ccccc3)c3[nH]c4cc(-c5ccco5)ccc4c3CCN2C1=O)NCCN1CCOCC1,i,nt,nt,nt,i,48,i,i,
COc1ccc(NC(=O)c2cc(-c3ccncc3)nc3ccc(Br)cc23)cc1OC,i,i,i,i,i,44.8,i,i,
O=C1C(Cl)=C(NCCN2CCCCC2)C(=O)c2ccccc21,i,i,i,i,76.1,67.8,79.3,i,Apaf1 inh interf=i
O=C(NCc1cccnc1)c1cc(C2CCCN(C(=O)c3cccc(O)c3)C2)on1 (centres undefined),nt,nt,nt,nt,i,nt,nt,nt,
NC(=S)Nc1cc2ccccc2c2ccccc12,i,i,i,i,i,i,nt,nt,
CCSc1ncc(Cl)c(C(=O)Nc2ccc(S(=O)(=O)Nc3ncccn3)cc2)n1,i,i,i,i,i,i,nt,nt,
O=C1C(N2CCOCC2)=C(n2nnc3ccccc32)C(=O)c2ccccc21,i,i,76,74,76,94,97,i,Apaf1 inh interf=i
c1ccc(C2=Nc3ccccc3OC2)cc1,i,i,i,i,i,i,nt,nt,
O=C1C(O)=C(O)C(=O)c2ccccc21,54.9,i,79.6,57.6,60.7,92.1,66.8,i,Apaf1 inh interf=i
COc1ccc(CC(=O)NNC(=O)c2cnccn2)cc1,i,i,i,i,i,i,nt,nt,
CN(Cc1ccc(F)cc1)C(=O)CNC(=O)c1cccs1,i,i,i,i,i,56,41,i,Apaf1 inh interf=i
C=CCn1c(SCC(=O)Nc2sccc2C(N)=O)nc2sc(CC)cc2c1=O,i,i,i,i,i,42,i,i,
COc1ccc(C(CNC(=O)c2cccc(S(=O)(=O)N(C)c3ccccc3)c2)N2CCCC2)cc1 (centres undefined),i,i,i,i,i,43.5,i,i,
Fc1ccc(N2CCN(c3nc(CN4CCOCC4)nc4scc(-c5ccccc5)c34)CC2)cc1,i,i,i,i,i,41,i,i,
COc1ccc(NC(=O)CSc2nnnn2C2CCCC2)cc1S(=O)(=O)N1CCOCC1,nt,nt,nt,nt,i,nt,nt,nt,
